{"data": "Assay results gathered from unrelated publications", "organism": "Mycobacterium tuberculosis"}
{"Structure (SMILES)": "Cc1ccc(NC(=O)c2cccc(C(F)(F)F)c2)cc1Nc1nccn1-c1cc(NN2CCN(C)CC2)ncn1", "observed": "microbial growth", "strain": "H37RV", "endpoint": "MIC50", "result": "9.67 µM"}
{"Structure (SMILES)": "CCCCCCC#Cc1cncc(-c2nnc(SCc3ccc(C#N)cc3)n2C)c1", "observed": "microbial growth", "endpoint": "IC50", "result": "2300 nM"}
{"Structure (SMILES)": "Cc1ccc(NC(=O)c2cc(N3CCNCC3)cc(C(F)(F)F)c2)cc1Nc1nccn1-c1cc(NC2CC2)ncn1", "observed": "microbial killing", "strain": "H37RV", "time": "5 days", "endpoint": "MBC", "result": "2.5 to 5 µM"}
{"Structure (SMILES)": "NNC(=O)c1ccncc1", "observed": "microbial growth", "strain": "H37RV", "endpoint": "MIC", "result": "> 13.7 µg/mL"}
{"Structure (SMILES)": "Cc1cn(-c2cc(C(=O)Nc3ccc(C)c(Nc4nccn4-c4cc(NC5CC5)ncn4)c3)cc(C(F)(F)F)c2)cn1", "observed": "microbial growth", "strain": "H37RV", "endpoint": "MIC50", "result": "0.65 µM"}
{"Structure (SMILES)": "COC(=O)c1cc(-c2cccc(NC(=O)Nc3ccc(C(F)(F)F)cc3)c2)on1", "observed": "microbial growth", "strain": "ATCC27294 H37RV", "time": "7 days", "endpoint": "MIC", "result": "0.5 µg/mL"}
{"Structure (SMILES)": "CC[C@@H](CO)NCCN[C@@H](CC)CO", "observed": "microbial growth", "strain": "H37RV", "endpoint": "IC90", "result": "4610 nM"}
{"Structure (SMILES)": "CN(CC[C@H](N)CC(=O)N[C@H]1C=C[C@H](n2ccc(N)nc2=O)O[C@@H]1C(=O)O)C(=N)N", "observed": "microbial growth", "strain": "H37RA", "endpoint": "IC50", "result": "19000 nM"}
{"Structure (SMILES)": "O=[N+]([O-])c1ccc(/C=N/Nc2nc(Nc3ccccc3)nc(N3CCOCC3)n2)o1", "observed": "microbial killing", "endpoint": "MBC", "result": "1.6 µM"}
{"Structure (SMILES)": "O=C(C[n+]1cn(Cc2cccc(Cn3c[n+](CC(=O)c4ccc([N+](=O)[O-])cc4)c4ccccc43)n2)c2ccccc21)c1ccc([N+](=O)[O-])cc1", "observed": "microbial killing", "strain": "H37RV", "time": "21 days", "endpoint": "MBC", "result": "50 µM"}
{"Structure (SMILES)": "[H]/N=C(/N)N[C@H]1[C@H](O)[C@@H](O)[C@H](O[C@@H]2O[C@@H](C)[C@](O)(C=O)[C@H]2O[C@@H]2O[C@@H](CO)[C@H](O)[C@@H](O)[C@@H]2NC)[C@@H](N/C(N)=N\\[H])[C@@H]1O", "observed": "microbial growth", "strain": "H37RV", "endpoint": "IC90", "result": "280 nM"}
{"Structure (SMILES)": "CCCCCCC#Cc1cncc(-c2nnc(SCc3ccc([N+](=O)[O-])o3)n2C)c1", "observed": "microbial growth", "strain": "ERDMAN", "endpoint": "IC90", "result": "240 nM"}
{"Structure (SMILES)": "COC(=O)c1cc(-c2ccc(NC(=O)Nc3ccc(Cl)c(Cl)c3)cc2)on1", "observed": "microbial growth", "strain": "ATCC27294 H37RV", "time": "7 days", "endpoint": "MIC", "result": "0.5 µg/mL"}
{"Structure (SMILES)": "CNc1cc(-n2nc(C(=O)NCCN3C(C)CCCC3C)cc2Nc2cc(NC(=O)c3cncc(C(C)(C)C)c3)ccc2C)ncn1 (stereo not shown)", "observed": "microbial growth", "strain": "H37RV", "endpoint": "MIC50", "result": "0.11 µM"}
{"Structure (SMILES)": "COC(=O)c1cc(-c2cccc(NC(=S)Nc3ccccc3Cl)c2)on1", "observed": "microbial growth", "strain": "ATCC27294 H37RV", "time": "7 days", "endpoint": "MIC", "result": "2 µg/mL"}
{"Structure (SMILES)": "CO[C@H]1/C=C/O[C@@]2(C)Oc3c(C)c(O)c4c(O)c(c(/C=N/N5CCN(C)CC5)c(O)c4c3C2=O)NC(=O)/C(C)=C\\C=C\\[C@H](C)[C@H](O)[C@@H](C)[C@@H](O)[C@@H](C)[C@H](OC(C)=O)[C@@H]1C", "observed": "microbial growth", "strain": "H37RV", "tested at": "12.5 µg/mL", "endpoint": "inhibition", "result": "97%"}
{"Structure (SMILES)": "NNC(=O)c1ccncc1", "observed": "microbial growth", "strain": "ERDMAN", "endpoint": "IC90", "result": "> 1000 nM"}
{"Structure (SMILES)": "O=[N+]([O-])c1cc2cc3ccc4oc([N+](=O)[O-])cc4c3cc2o1", "observed": "microbial killing", "method": "resazurin", "strain": "H37RV", "endpoint": "MBC", "result": "0.5 µg/mL"}
{"Structure (SMILES)": "CCc1nc2ccc(Cl)cn2c1C(=O)NCc1ccc(N2CCC(c3ccc(OC(F)(F)F)cc3)CC2)cc1", "observed": "microbial growth", "strain": "H37RV", "endpoint": "MIC90", "result": "0.02 µM"}
{"Structure (SMILES)": "CCCCCCC#Cc1cncc(-c2nnc(SCc3ccc([N+](=O)[O-])cc3)n2C)c1", "observed": "microbial growth", "strain": "ERDMAN", "endpoint": "IC90", "result": "> 50000 nM"}
{"Structure (SMILES)": "COC(=O)c1cc(-c2cccc(NC(=O)Nc3c(C)cccc3C)c2)on1", "observed": "microbial growth", "strain": "ATCC27294 H37RV", "time": "7 days", "endpoint": "MIC", "result": "64 µg/mL"}
{"Structure (SMILES)": "CCCCCCC#Cc1cncc(-c2nnc(SCc3cc([N+](=O)[O-])cc([N+](=O)[O-])c3)n2C)c1", "observed": "microbial growth", "endpoint": "IC50", "result": "61 nM"}
{"Structure (SMILES)": "COC(=O)c1cc(-c2ccc(OC)c(NC(=O)Nc3ccc(Cl)c(Cl)c3)c2)on1", "observed": "microbial growth", "strain": "ATCC27294 H37RV", "time": "7 days", "endpoint": "MIC", "result": "8 µg/mL"}
{"Structure (SMILES)": "CCCCCCC#Cc1cncc(-c2nnc(Sc3ccc([N+](=O)[O-])cc3[N+](=O)[O-])n2C)c1", "observed": "microbial growth", "strain": "ERDMAN", "endpoint": "IC50", "result": "1100 nM"}
{"Structure (SMILES)": "CCOC(=O)c1c(NC(=O)c2c(F)c(F)c(F)c(F)c2F)sc2c1CCN(CC)C2", "observed": "microbial growth", "strain": "H37RV", "endpoint": "MIC50", "result": "0.12 µM"}
{"Structure (SMILES)": "COC(=O)c1cc(-c2cccc(NC(=O)Nc3ccc(OC)cc3)c2)on1", "observed": "microbial growth", "strain": "ATCC27294 H37RV", "time": "7 days", "endpoint": "MIC", "result": "8 µg/mL"}
{"Structure (SMILES)": "CCCCCCC#Cc1cncc(-c2nnc(SCc3ccc(Cl)c(F)c3)n2C)c1", "observed": "microbial growth", "strain": "ERDMAN", "endpoint": "IC90", "result": "13000 nM"}
{"Structure (SMILES)": "COC(=O)c1cc(-c2cccc(NC(=O)NCc3ccccc3)c2)on1", "observed": "microbial growth", "strain": "ATCC27294 H37RV", "time": "7 days", "endpoint": "MIC", "result": "4 µg/mL"}
{"Structure (SMILES)": "CCc1nc2ccc(Cl)cn2c1C(=O)NCc1ccc(N2CCC(c3ccc(OC(F)(F)F)cc3)CC2)cc1", "observed": "microbial growth", "strain": "ERDMAN", "endpoint": "IC50", "result": "3.1 nM"}
{"Structure (SMILES)": "COC(=O)c1cc(-c2cccc(NC(=O)Nc3ccc(F)cc3F)c2)on1", "observed": "microbial growth", "strain": "ATCC27294 H37RV", "time": "7 days", "endpoint": "MIC", "result": "1 µg/mL"}
{"Structure (SMILES)": "O=C(C[n+]1cn(Cc2cccc(Cn3c[n+](CC(=O)c4ccccc4)c4ccccc43)n2)c2ccccc21)c1ccccc1", "observed": "microbial killing", "strain": "H37RV", "time": "21 days", "endpoint": "MBC", "result": "100 µM"}
